22 compounds from ChEMBL document CHEMBL5357038, “Highly efficient, catalyst-free, one-pot sequential four-component synthesis of novel spiroindolinone-pyrazole scaffolds as anti-Alzheimer agents: in silico study and biological screening” (RSC Med Chem, 2024) can be followed below.

The inhibition is the change of the read-out against control, counted positive when it falls. As a reminder, the IC50 is the point on the concentration scale where inhibition reaches its midpoint. Lower therefore signals greater potency. Usually Ki stands for the dissociation constant of the complex between target and ligand, obtained from inhibition or displacement.

Active and inactive are the calls of the source. The rule behind the calls is not given here.

Test [1] has as its target T1, Cholinesterase (Homo sapiens, UniProt P06276). Put plainly: Inhibition of BuChE (unknown origin) at 50 uM by Ellman's method relative to control. Background: Ellman's reagent forms a yellow product with free thiols.
The target of test [2] is T2, Acetylcholinesterase (Homo sapiens, UniProt P22303). Put plainly: Inhibition of AChE (unknown origin) at 50 uM by Ellman's method relative to control.
T2 sequence (P22303 whole entry): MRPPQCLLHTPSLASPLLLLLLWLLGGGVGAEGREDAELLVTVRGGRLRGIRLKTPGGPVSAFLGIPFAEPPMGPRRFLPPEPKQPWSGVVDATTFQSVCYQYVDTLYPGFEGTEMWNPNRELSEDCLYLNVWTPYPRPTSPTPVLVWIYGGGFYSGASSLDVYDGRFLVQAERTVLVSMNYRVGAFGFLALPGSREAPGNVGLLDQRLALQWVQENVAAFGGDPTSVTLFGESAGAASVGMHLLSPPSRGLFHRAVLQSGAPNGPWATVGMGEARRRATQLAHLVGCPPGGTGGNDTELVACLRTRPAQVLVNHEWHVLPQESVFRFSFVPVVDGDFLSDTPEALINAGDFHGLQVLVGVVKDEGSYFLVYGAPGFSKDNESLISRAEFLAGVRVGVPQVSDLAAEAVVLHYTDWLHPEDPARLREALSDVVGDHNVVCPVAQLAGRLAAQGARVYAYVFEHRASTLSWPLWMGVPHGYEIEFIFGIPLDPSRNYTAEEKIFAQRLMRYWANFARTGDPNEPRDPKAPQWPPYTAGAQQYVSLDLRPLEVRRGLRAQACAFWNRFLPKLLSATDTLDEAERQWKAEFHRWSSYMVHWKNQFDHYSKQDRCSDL
Test [3] deals with T2, Acetylcholinesterase. Put plainly: Inhibition of AChE (unknown origin) by Ellman's method.
Test [4] has as its target T2, Acetylcholinesterase. Briefly: Inhibition of AChE (unknown origin) using acetylthiocholine as substrate incubated for 15 mins by DTNB reagent based Ellman's method.
Test [5] has as its target T1, Cholinesterase. Put plainly: Inhibition of BuChE (unknown origin) incubated for 15 mins by DTNB reagent based Ellman's method.
The target of test [6] is T1, Cholinesterase. Briefly: Inhibition of BuChE (unknown origin) by Ellman's method.
Test [7] concerns the target T2, Acetylcholinesterase. Briefly: Inhibition of AChE (unknown origin).
Test [8] deals with T2, Acetylcholinesterase. Put plainly: Mixed type inhibition of AChE (unknown origin) assessed as increase in Km at 2 to 12 uM by Lineweaver-burk plot analysis. Conditions: dose 2-12 µM. An outline of the steps: (§1)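 AChE kinetics run with acetylthiocholine substrate at 0.1–1 mM, with no inhibitor and with several inhibitor concentrations. Lineweaver–Burk double-reciprocal plots (1/V vs 1/[S]) across the inhibitor concentrations assigned the inhibition type and gave Km. Ki was estimated from a secondary plot of the slopes against inhibitor concentration.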

Test [9] relates to SH-SY5Y. Briefly: Cytotoxicity against human SH-SY5Y cells assessed as reduction in cell viability at 5 uM by MTT assay. The test is classed as functional, cell-based. The method, boiled down: (§2)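 SH-SY5Y cells were grown in DMEM/F12 with 15% FBS, penicillin (100 units per ml) and streptomycin (100 μg ml−1) at 37 °C in humidified 5% CO2/95% air. After treatment, MTT was added at 0.5 mg ml−1 final for a further 2 h. Formazan was dissolved in DMSO and read at 540 nm. Untreated control cells were set as 100% viability.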
For orientation: Tetrazolium dyes change colour on reduction, which living cells bring about.

Test [10] deals with T2, Acetylcholinesterase. Put plainly: Mixed type inhibition of AChE (unknown origin) assessed as change in Vmax by Lineweaver-burk plot analysis. The following applies: dose 2-12 µM. An outline of the steps:
as §1

In test [11] the test system is SH-SY5Y. Briefly: Cytotoxicity against human SH-SY5Y cells assessed as reduction in cell viability at 50 uM by MTT assay. In kind it is functional. An outline of the steps:
as §2

Test [12] has as its target T2, Acetylcholinesterase. Put plainly: Mixed type inhibition of AChE (unknown origin) assessed as inhibition constant by Lineweaver-burk plot analysis. An outline of the steps: as §1
In test [13] the target is T2, Acetylcholinesterase. Put plainly: Inhibition of AChE (unknown origin) assessed as inhibition constant. An outline of the steps: as §1
Test [14] can be described thus: Selectivity index, ratio of Ki for inhibition of AChE (unknown origin) to Ki for inhibition of BuChE (unknown origin).
Test [15] in a line: Cytotoxicity against human MC65 cells assessed as reduction in cell viability. The test is classed as functional.
Test [16] has as its target T1, Cholinesterase. Put plainly: Inhibition of BuChE (unknown origin).

T1 sequence (P06276 whole entry): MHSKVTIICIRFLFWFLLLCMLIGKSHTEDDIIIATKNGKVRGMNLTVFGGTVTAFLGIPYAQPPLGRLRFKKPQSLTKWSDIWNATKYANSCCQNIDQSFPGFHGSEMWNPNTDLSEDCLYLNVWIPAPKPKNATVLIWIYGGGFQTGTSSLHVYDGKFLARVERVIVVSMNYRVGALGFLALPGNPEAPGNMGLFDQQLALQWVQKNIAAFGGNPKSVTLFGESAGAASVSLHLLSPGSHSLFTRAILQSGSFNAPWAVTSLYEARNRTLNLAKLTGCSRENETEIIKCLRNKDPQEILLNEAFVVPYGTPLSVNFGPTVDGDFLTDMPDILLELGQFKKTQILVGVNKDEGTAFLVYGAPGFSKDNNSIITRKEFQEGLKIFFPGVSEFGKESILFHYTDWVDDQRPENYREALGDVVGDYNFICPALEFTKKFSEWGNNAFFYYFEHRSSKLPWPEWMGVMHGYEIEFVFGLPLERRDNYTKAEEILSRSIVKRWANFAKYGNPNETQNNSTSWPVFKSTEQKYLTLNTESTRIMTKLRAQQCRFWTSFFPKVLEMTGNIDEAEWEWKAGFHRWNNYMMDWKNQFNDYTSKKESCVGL

With `O=C1Nc2c(C(F)(F)F)cccc2C12NNC(Nc1cccc(Cl)c1)=C2[N+](=O)[O-]` (centres undefined), the inhibition at Cholinesterase [1] came out at 18.8%; against Acetylcholinesterase [2], 20.6%.
With `O=C1Nc2ccc([N+](=O)[O-])cc2C12NNC(Nc1ccc(Cl)cc1)=C2[N+](=O)[O-]` (centres undefined), the inhibition came out at 21.8% on Cholinesterase [1] and 65.9% against Acetylcholinesterase [2]. On Acetylcholinesterase [3], the IC50 stood at 37.1 µM.
Consider `O=C1Nc2ccccc2C12NNC(Nc1ccc(O)cc1)=C2[N+](=O)[O-]` (centres undefined), for which the inhibition on Cholinesterase [1] is 12.9%; on Acetylcholinesterase [2], 41%.
Take `Cc1ccccc1NC1=C([N+](=O)[O-])C2(NN1)C(=O)Nc1c(C(F)(F)F)cccc12` (centres undefined): the inhibition against Cholinesterase [1] is 37.5%; against Acetylcholinesterase [2], 63.1%. Moreover, the IC50 against Acetylcholinesterase [3] was determined as 17 µM.
On to `CCOP(=O)(OCC)C(NCc1cccs1)c1cn(-c2ccccc2)nc1-c1ccc(Cl)cc1` (centres undefined), for which the IC50 turned out to be 0.017 µM against Acetylcholinesterase [4] and 6.33 µM against Cholinesterase [5].
As to `O=C1Nc2c(C(F)(F)F)cccc2C12NNC(Nc1cccc3ccccc13)=C2[N+](=O)[O-]` (centres undefined), on Cholinesterase [1], the inhibition result is “inactive”. The inhibition against Acetylcholinesterase [2] was 39.1%.
As to `COc1ccc(OC)c(NC2=C([N+](=O)[O-])C3(NN2)C(=O)Nc2ccc([N+](=O)[O-])cc23)c1` (centres undefined), the values for the inhibition against Cholinesterase [1] and at Acetylcholinesterase [2] were 25.1% and 55.1%, respectively. The compound also registered an IC50 against Acetylcholinesterase [3] of 42.6 µM.
For the compound `Cc1ccc(NC2=C([N+](=O)[O-])C3(NN2)C(=O)Nc2ccccc23)cc1C` (centres undefined), the inhibition against Cholinesterase [1] worked out at 31.1%; at Acetylcholinesterase [2], 29.4%.
Take `COc1ccc(NC2=C([N+](=O)[O-])C3(NN2)C(=O)Nc2ccccc23)cc1` (centres undefined): at Cholinesterase [6], 34.7 µM corresponded to half-maximal inhibition (IC50). The inhibition at Cholinesterase [1] was found to be 53.4%; against Acetylcholinesterase [2] it was 47.8%.
As for `COc1ccc(NC2=C([N+](=O)[O-])C3(NN2)C(=O)Nc2ccc(OC)cc23)cc1` (centres undefined), the inhibition entry on Cholinesterase [1] is “inactive”. On Acetylcholinesterase [2], this compound came in with an inhibition of 29.7%.
With `Cc1cc(-c2cc3cc([N+](=O)[O-])ccc3oc2=O)n[nH]1`, on Acetylcholinesterase [7], half-maximal inhibition (IC50) was put at 16.3 µM.
Regarding `O=C1Nc2ccccc2C12NNC(Nc1cccc(Cl)c1)=C2[N+](=O)[O-]` (centres undefined), the inhibition result at Acetylcholinesterase [8] was “Active”. Further, in the test on SH-SY5Y [9], the outcome was inactive. Besides, the inhibition result on Acetylcholinesterase [10] was “Dose-Dependent Effect”; on Cholinesterase [1], 13.9%; against Acetylcholinesterase [2], 75.5%. Also, in the test with SH-SY5Y [11], the Activity worked out at 64.81%. On Acetylcholinesterase [12], the Ki was 5.59 µM. The midpoint of inhibition against Acetylcholinesterase [3], the IC50, lay at 6.02 µM.
Take `Cc1ccccc1NC1=C([N+](=O)[O-])C2(NN1)C(=O)Nc1ccc([N+](=O)[O-])cc12` (centres undefined): the inhibition against Cholinesterase [1] was found to be 38.9%; against Acetylcholinesterase [2], 71.6%. The compound also displayed an IC50 against Acetylcholinesterase [3] of 15.5 µM.
In the case of `Cc1ccccc1NC1=C([N+](=O)[O-])C2(NN1)C(=O)Nc1ccc(Cl)cc12` (centres undefined), half-maximal inhibition against Cholinesterase [6] (IC50) was put at 9.13 µM. Further, the inhibition at Cholinesterase [1] worked out at 73.8%; at Acetylcholinesterase [2], 21.9%.
Consider `NS(=O)(=O)c1cccc(NC(=S)N/N=C2\C(=O)N(Cc3ccccc3)c3ccc([N+](=O)[O-])cc32)c1`, for which, at Acetylcholinesterase [13], the Ki came to 0.22 µM.
Regarding `Cc1ccccc1NC1=C([N+](=O)[O-])C2(NN1)C(=O)Nc1ccccc12` (centres undefined), half-maximal inhibition against Cholinesterase [6] (IC50) required 20 µM. The inhibition against Cholinesterase [1] stood at 60.1%; on Acetylcholinesterase [2], 35.4%.
Regarding `Cc1cc(Cl)cc2c1N(C)C(=O)/C2=N\NC(=S)Nc1cccc(S(N)(=O)=O)c1`, at Acetylcholinesterase [13], the Ki is 0.52 µM. In addition, the Ratio Ki in [14] turned out to be 37.7.
`COc1ccc2c(c1)C1(NNC(Nc3ccc(C)c(C)c3)=C1[N+](=O)[O-])C(=O)N2` (centres undefined) came in with an IC50 against Cholinesterase [6] of 47.3 µM. The same compound returned an inhibition against Cholinesterase [1] of 52.3%. Also, the inhibition entry at Acetylcholinesterase [2] was “inactive”.
For the compound `Cc1ccccc1NC1=C([N+](=O)[O-])C2(NN1)C(=O)Nc1ccc(Br)cc12` (centres undefined), the inhibition at Cholinesterase [1] is 34%; against Acetylcholinesterase [2], 51.8%. Moreover, the IC50 at Acetylcholinesterase [3] worked out at 41.7 µM.
In the case of `O=C(Nc1cccc(-c2cc(-c3ccc(Cl)cc3)n[nH]2)c1)c1ccccc1`, the Activity in test [15] turned out to be 90%. For the same compound, the IC50 at Cholinesterase [16] came out at 1.17 µM; against Acetylcholinesterase [7], 1.94 µM.
For `Cc1ccc(NC2=C([N+](=O)[O-])C3(NN2)C(=O)Nc2ccccc23)cc1` (centres undefined), half-maximal inhibition against Cholinesterase [6] (IC50) was put at 25.1 µM. Also, the values for the inhibition against Cholinesterase [1] and against Acetylcholinesterase [2] were 56.5% and 30.5%, respectively.
On to `O=C1Nc2ccccc2C12NNC(Nc1ccc(Cl)cc1)=C2[N+](=O)[O-]` (centres undefined), for which the figures for the inhibition against Cholinesterase [1] and at Acetylcholinesterase [2] were 14.9% and 13.9%, respectively.
